# RGS7-Gao reg – regulators of human RGS7-Galphao interaction; Multiplexed bead flow cytometry, RGS7-Galphao binding; actives lie on both sides; binding response (% of control), % at 10 µM; actives 0.35% (n = 220,000); P09471; in the data active = binding response below about 49% or above about 150%;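 note: fluorescent Galphao held in activated GDP-AlF4 state binding bead-coupled RGS7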
# RGS16-Gao HTS – modulates binding between human RGS16 and Galphao; O15492+P09471; bead-based flow cytometry RGS16-Galphao binding, fluorescence; actives lie on both sides; binding response (% of control), % at 10 µM; actives 0.38% (n = 220,000); AID 1441;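 note: Galphao activated by GDP with aluminum fluoride before binding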
# RGS4-Gao reg – human RGS4-Galphao interaction regulation; binding response (% of control), % at 10 µM; actives 0.33% (n = 220,000); Multiplexed bead flow cytometry, RGS4-Galphao binding; actives lie on both sides; P09471; in the data active = binding response below about 49% or above about 150%; inactive = in between;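 note: fluorescent Galphao activated with aluminum fluoride binding bead-coupled RGS4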
# ABCB1 block – inhibitors of human ABCB1 transporter, ABCG2 counter-screen; inhibition, % at 6.6 µM; CCRF-Adr cells, JC-1 efflux, flow cytometry; actives 0.067% (n = 190,000); AID 1326; in the data active = inhibition above about 40%;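 note: 0% = vehicle and 100% = reference inhibitor; higher value means more JC-1 retained so stronger ABCB1 efflux block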
# RGS8-Gao – regulators of human RGS8-Galphao interaction. multiplexed bead flow cytometry, RGS8-Galphao binding; actives lie on both sides. response (percent of control binding), % at 10 µM. P09471. AID 1423. actives 0.34% (n = 220,000); in the data active = response below about 60% or above about 140%; inactive = in between;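 note: Galphao activated as the GDP aluminium fluoride complex binding bead-coupled RGS8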
# ABCG2 block – human ABCG2 inhibition, ABCB1 as counter-screen; Q9UNQ0; IgMXP3 cells, JC-1 efflux, flow cytometry; inhibition, % at 6.6 µM; actives 0.1% (n = 190,000); AID 1325;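 active = inhibition above 80%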;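 note: 0% = DMSO and 100% = nicardipine control wells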
# Target sequence (Q9UNQ0 whole entry, looked up): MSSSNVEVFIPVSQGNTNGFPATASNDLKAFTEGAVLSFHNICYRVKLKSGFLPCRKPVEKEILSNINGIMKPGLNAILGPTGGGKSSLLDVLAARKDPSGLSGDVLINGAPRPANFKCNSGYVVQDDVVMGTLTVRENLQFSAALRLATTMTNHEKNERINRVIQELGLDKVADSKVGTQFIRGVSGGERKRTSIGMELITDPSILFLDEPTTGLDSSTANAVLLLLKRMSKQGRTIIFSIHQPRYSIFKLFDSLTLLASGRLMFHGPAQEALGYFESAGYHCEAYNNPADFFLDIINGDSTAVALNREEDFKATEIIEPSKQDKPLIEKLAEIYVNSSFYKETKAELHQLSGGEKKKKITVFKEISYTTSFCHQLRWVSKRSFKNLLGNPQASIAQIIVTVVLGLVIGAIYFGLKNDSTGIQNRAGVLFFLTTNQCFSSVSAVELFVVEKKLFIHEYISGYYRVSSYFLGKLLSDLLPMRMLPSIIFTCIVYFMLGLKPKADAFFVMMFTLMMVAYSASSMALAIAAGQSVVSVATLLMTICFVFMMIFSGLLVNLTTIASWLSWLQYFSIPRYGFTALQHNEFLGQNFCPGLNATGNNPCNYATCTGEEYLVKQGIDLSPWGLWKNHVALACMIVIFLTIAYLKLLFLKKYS
#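 test system = two drug-resistant human cell lines, ABCG2 and ABCB1 | amount = 3 million cells/mL final, two lines in 1:1 ratio | reagent = JC-1 transporter substrate | doses = one concentration, 6.6 µM final | incubation = 10 min at 25 °C | signal = flow cytometric JC-1 green MFI at 530 nm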
# RGS-Gao – RGS4-Galphao interaction regulator (human); shares compounds with RGS16-Gao HTS; multiplexed bead flow cytometry, RGS–Galpha-o binding; RGS4–Galpha-o binding response, % at 10 µM; actives 99% (n = 1,600); AID 1504;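 note: fluorescently labeled Galpha-o bound to GDP with aluminium fluoride binding biotinylated RGS beads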
# Biotin-avidin – counter-screen: compounds disrupting biotin binding to avidin beads; streptavidin beads, fluorescein-biotin binding, flow cytometry; 1,700 tested, under 10 active; shares compounds with RGS16-Gao HTS; AID 1783; inhibition, % at 10 µM;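 active = inhibition above 50%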;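 note: median green fluorescence of gated singlet beads compared with DMSO control wells; 0% = DMSO wells and 100% = complete loss of bead fluorescence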
# RGS8-Gao confirm – RGS8-Galphao interaction regulation, single point confirmation; bead-based flow cytometry RGS8-Galphao binding, fluorescence; actives lie on both sides; actives 3% (n = 1,700); shares compounds with RGS16-Gao HTS; binding response (% of control), % at 10 µM; in the data active = binding response below about 72% or above about 130%; inactive = in between;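 note: Galphao activated as GDP AlF4 complex before binding bead RGS8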
# RGS7-Gao confirm – RGS7-Galphao interaction regulation, single point confirmation. shares compounds with RGS16-Gao HTS. AID 1837. actives 7.8% (n = 1,700). response (percent of control binding), % at 10 µM. bead-based flow cytometry RGS7-Galphao binding; actives lie on both sides; in the data active = response below about 75% or above about 130%; inactive = in between;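 note: fluorescent Galphao activated with GDP and aluminum fluoride binding bead-coupled RGS7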
# RGS16-Gao single – RGS16-Galphao interaction regulation, single point confirmation. shares compounds with RGS16-Gao HTS. AID 1838. bead-based flow cytometry, RGS16-Galphao binding; actives lie on both sides. actives 4% (n = 1,700). response (% of control binding), % at 10 µM; in the data active = response below about 74% or above about 130%; inactive = in between;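 note: Galphao activated as the GDP aluminium fluoride complex binding bead-coupled RGS16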
# RGS4-Gao single – confirmation of regulators of human RGS4-Galphao interaction; shares compounds with RGS16-Gao HTS; RGS4-Galphao binding, multiplexed bead flow cytometry; actives lie on both sides; actives 4% (n = 1,700); binding response (% of control), % at 10 µM; in the data active = binding response below about 74% or above about 130%; inactive = in between
# RGS19-Gao single – RGS19-Galphao interaction regulation, single point confirmation. shares compounds with RGS16-Gao HTS. bead-based flow cytometry RGS19-Galphao binding; actives lie on both sides. response (percent of control binding), % at 10 µM. actives 5% (n = 1,700); in the data active = response below about 50% or above about 160%; inactive = in between;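 note: 100% = no compound control and 0% = blank background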
# * hit, by the source's call; i = inactive; ? = inconclusive; . = not tested or not shown; [ ] = remark or other dose. Hits are enriched below; roughly 0.9% of the tested compounds scored in any of these assays. Unless noted, the rule behind the calls is not given here.
SMILES,RGS7-Gao reg,RGS16-Gao HTS,RGS4-Gao reg,ABCB1 block,RGS8-Gao,ABCG2 block,RGS-Gao,Biotin-avidin,RGS8-Gao confirm,RGS7-Gao confirm,RGS16-Gao single,RGS4-Gao single,RGS19-Gao single
CCC(OC(=O)c1cccs1)C(=O)NCc1ccc(C)cc1 (configuration not stated),97,87,97,0,94,1,.,.,.,.,.,.,.
COCCn1c(C)cc(C(=O)COC(=O)c2cncc(Br)c2)c1C,99,97,98,1,100,38,.,.,.,.,.,.,.
COc1ccc(C(=O)OCc2cc3cccc(C)c3[nH]c2=O)cc1,90,99,93,0,97,0,.,.,.,.,.,.,.
O=C(Nc1ccccc1)Nc1snnc1C(=O)Nc1cccc(O)c1,16*,12*,16*,0,24*,0,.,2,105,113,106,106,105
O=C1/C(=C/c2cccnc2)SC(=S)N1c1ccc(F)cc1,108,178*[activator],109,0,116,7,109*,-1,102,103,101,102,98
O=C(O)COc1cccc(NC(=O)c2ccccc2)c1,94,45,94,1,79,2,.,.,.,.,.,.,.
OC(c1ccccn1)c1c[nH]c2ccccc12 (configuration not stated),97,78,80,0,87,2,.,.,.,.,.,.,.
COCC(=O)NC1(c2nnnn2CCOC(=O)Nc2ccc(Cl)cc2)CCCCC1,255*[activator],98,116,2,101,10,116*,0,108,115,109,110,106
OCCC1CN(Cc2nc3c(s2)CCCC3)CCN1CCc1ccccc1 (configuration not stated),103,101,99,2,99,0,.,.,.,.,.,.,.
O=C(Cn1cnc2c(cnn2-c2ccccc2)c1=O)Nc1ccc(S(=O)(=O)N2CCOCC2)cc1,90,20*,95,1,77,10,95*,2,97,93,95,93,189*[activator]
O=C(O)CCC(=O)Nc1ccc(/C=C/C(=O)C2CC2)cc1,107,111,104,1,102,2,.,.,.,.,.,.,.
CN(C)CCCN(C(=O)c1ccco1)c1nc2ccc(F)cc2s1,?,102,103,2,104,12,.,.,.,.,.,.,.
O=c1[nH]c2cc3c(cc2cc1CN(CC1CCCO1)S(=O)(=O)c1ccc(Cl)cc1)OCCO3 (configuration not stated),110,403,110,1,147*[activator],2,110*,1,100,107,103,106,103
CCN(N=O)[C@@H](Cc1ccccc1)CN(N=O)[C@@H](Cc1ccccc1)CN(C)N=O,17*,21*,30*,2,29*,1,.,1,102,101,102,102,101
O=C(O)C1CCCCC1C(=O)Nc1cc(Cl)ccc1Cl (configuration not stated),49*,99,87,0,59*,0,87*,1,100,102,101,102,105
COc1cc(C=O)ccc1OCC(=O)N1CCCC1,92,95,93,1,96,3,.,.,.,.,.,.,.
Cc1cc(NC(=O)CN2C(=O)NC3(CCC(C)CC3)C2=O)no1 (configuration not stated),23*,-10,24*,2,23*,16,.,i,99,100,100,104,101
CN(C)c1c(N)[nH]c2c(c1=O)c(=O)n(C)c(=O)n2C,103,111,103,0,105,1,.,.,.,.,.,.,.
Cc1cc(=O)oc2c(CN(CC(C)C)CC(C)C)c(O)ccc12,115,249,119,1,144*[activator],2,119*,i,99,103,100,101,99
CC(=O)Oc1ccccc1N(C(C)=O)S(=O)(=O)c1cccc([N+](=O)[O-])c1,96,97,102,1,101,9,.,.,.,.,.,.,.
CCCOC(=O)c1cc(NC(=O)/C=C/c2ccccc2)ccc1O,98,102,99,0,100,1,.,.,.,.,.,.,.
Cc1[nH]c2ccccc2c1/C=N/NC(N)=S,?,100,101,.,103,.,.,.,.,.,.,.,.
CC(=O)N1CCc2cc(S(=O)(=O)NC(Cc3ccccc3)C(=O)Nc3cc(C)ccn3)ccc21 (configuration not stated),118,940,129,1,153*[activator],1,129*,i,100,101,102,102,105
Cc1cc(=O)[nH]c(SCn2nnc3ccccc3c2=O)n1,30*,34,36*,2,36*,12,.,-2,100,97,96,96,103
CC(=O)N/C(N)=N/c1nc2cc([N+](=O)[O-])ccc2o1,?,98,97,.,76,.,.,-1,93,89,93,95,100
O=c1c2ccccc2sn1-c1ccccc1,91,-5.3*,78,0,18*,0,78*,-2,25*,85,0.1*,78,-0.4*
Cc1c(Cl)cccc1NC(=O)CC(C(=O)O)C1CCCO1 (configuration not stated),130,323,136,1,148*[activator],2,136*,-1,106,113,109,106,96
O=C(NC1CCCCC1)C1CCN(S(=O)(=O)N2CCCCCC2)CC1,107,102,101,0,103,0,.,.,.,.,.,.,.
COc1ccc(NC(=O)CSc2ncnc3c2cnn3CCc2ccccc2)cc1,0.3*,-12*,-20*,0,19*,2,.,-1,100,101,101,103,103
NC1=NC(=O)CC(C(=O)Nc2cccc3ccccc23)S1 (configuration not stated),109,121,107,0,115,0,.,.,.,.,.,.,.
